The record followed here is ChEMBL document CHEMBL1138890, “Development of N-2,4-pyrimidine-N-phenyl-N'-alkyl ureas as orally active inhibitors of tumor necrosis factor alpha (TNF-alpha) synthesis. Part 2” (Bioorg Med Chem Lett, 2006).

Values after ≈ are worked out from the molar mass of the structure shown.

The subject of data set [1] is THP-1. The data set is described as follows: Inhibition of LPS-stimulated TNFalpha production in human THP1 cells. The class given is functional, cell-based.
A short description of data set [2]: Metabolism measured as percent loss of compound in Sprague-Dawley rat hepatocytes after 4 hrs. The class given is ADME, cell-based, Hepatocyte. The conditions noted are these: read-out: Activity. The method, boiled down: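 Compound incubated with plated Sprague–Dawley rat hepatocytes for 4 h. Metabolism expressed as percent loss of parent compound.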
A short description of data set [3]: Solubility in Sprague-Dawley rat. The class given is ADME, organism-based.
Data set [4] can be described thus: Half life in Sprague-Dawley rat. The class given is ADME, organism-based. The conditions noted are these: in vivo.
A short description of data set [5]: Bioavailability in Sprague-Dawley rat. The class given is ADME, organism-based. Conditions: in vivo.
Data set [6] has as its system Rattus norvegicus. The data set can be described thus: Reduction in severity of cartilage damage in Sprague-Dawley rat at 25 mg/kg. The class given is functional. Further details: scale not given: the % may be the effect or the level left. Put shortly:
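Osteoarthritis was induced in male Sprague–Dawley rats (200–225 g) under anesthesia by injecting 20 µL of 10 mg/mL monosodium iodoacetate into the patellar ligament region of the left knee, flexed 90°. Groups of 15 were dosed BID (about every 12 h) for 7 days with 25 mg/kg compound or vehicle (2.5 mL/kg). On day 22 the left joint was fixed in 10% formalin for 24–48 h and the tibial cartilage surface imaged. Damage severity was compared with vehicle (P < 0.05).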

The subject of data set [7] is THP-1. The data set can be described thus: Inhibition of LPS-stimulated TNFalpha production in human THP1 cells at 10 uM. The class given is functional.
A short description of data set [8]: Bioavailability in po dosed Sprague-Dawley rat. The class given is ADME, organism-based. Conditions: in vivo.

Take `CCNC(=O)N(c1ccc(F)cc1)c1ccnc(NC2CCOCC2)n1`: the IC50 in data set [1] was determined as 86 nM. In data set [2], the metabolised at 4 h worked out at 16%. In data set [3], this compound showed a solubility of 25 µg/mL (≈ 69.6 µM). Further, the half-life in data set [4] is 0.46 h. For the same compound, the bioavailability in data set [5] was 13.2%. For the same compound, in data set [6], the Activity came out at 16%.

On to `CC(C)NC(=O)N(c1ccc(F)cc1)c1ccnc(NC(C)C)n1`, for which, in data set [1], the IC50 is 74 nM.

The compound `CCNC(=O)N(c1ccc(OC)cc1)c1ccnc(NC(C)C)n1` displayed an IC50 in data set [1] of 80 nM.

Take `CCNC(=O)N(c1ccc(OCC)cc1)c1ccnc(N[C@@H](C)COC)n1`: in data set [1], the IC50 was 276 nM.

In turn, `CC(C)Nc1nccc(N(C(=O)NCc2ccncc2)c2ccc(F)cc2)n1` displayed an IC50 in data set [1] of 4 nM.

For `CN(C)c1nccc(N(C(=O)NCc2ccccc2Cl)c2ccc(F)cc2)n1`, in data set [7], the inhibition at 10 µM came out at 35%.

For `CCOc1ccc(N(C(=O)NCc2ccccc2Cl)c2ccnc(N[C@@H](C)COC)n2)cc1`, the IC50 in data set [1] is 56 nM.

In the case of `COC[C@H](C)Nc1nccc(N(C(=O)NCc2ccc(Cl)cc2Cl)c2ccc(OC)cc2)n1`, the IC50 in data set [1] was determined as 611 nM.

In data set [1], `CCCCNC(=O)N(c1ccc(OC)cc1)c1ccnc(N[C@@H](C)COC)n1` gave an IC50 of 324 nM.

In data set [1], `CC(C)Nc1nccc(N(C(=O)NCC2CCNCC2)c2ccc(F)cc2)n1` gave an IC50 of 16 nM.

In the case of `COC[C@H](C)Nc1nccc(N(C(=O)NCc2ccccc2Cl)c2ccc(F)cc2)n1`, in data set [1], the IC50 worked out at 236 nM.

In data set [1], `CC(C)Nc1nccc(N(C(=O)NCCN2CCNCC2)c2ccc(F)cc2)n1` yielded an IC50 of 119 nM.

In data set [1], `COC[C@H](C)Nc1nccc(N(C(=O)NC2CCCCC2)c2ccc(OC)cc2)n1` yielded an IC50 of 467 nM.

`COc1ccc(N(C(=O)NCc2ccccc2OC)c2ccnc(N[C@@H](C)C(C)(C)O)n2)cc1` had an IC50 in data set [1] of 15 nM.

In data set [1], `COC[C@H](C)Nc1nccc(N(C(=O)NCc2ccccc2Cl)c2ccc(OC)cc2)n1` had an IC50 of 148 nM.

Compound `COc1ccc(N(C(=O)NCc2ccccc2C)c2ccnc(N[C@@H](C)C(C)(C)O)n2)cc1` yielded an IC50 in data set [1] of 37 nM.

`CC(C)Nc1nccc(N(C(=O)NCc2ccccn2)c2ccc(F)cc2)n1` gave an IC50 in data set [1] of 30 nM.

For the compound `COC[C@H](C)Nc1nccc(N(C(=O)NCc2ccc(Cl)c(Cl)c2)c2ccc(OC)cc2)n1`, the IC50 in data set [1] is 2070 nM.

In data set [1], `C[C@H](Nc1nccc(N(C(=O)NCc2ccccc2Cl)c2ccc(F)cc2)n1)C(C)(C)O` came in with an IC50 of 14 nM.

`COc1ccc(N(C(=O)NCc2ccccc2Cl)c2ccnc(N[C@@H](C)C(C)(C)O)n2)cc1`: in data set [1], the IC50 was found to be 9 nM. The metabolised at 4 h in data set [2] came out at 32%. In data set [3], this compound displayed a solubility below 10 µg/mL. This compound had a half-life in data set [4] of 1.9 h. Besides, the bioavailability in data set [5] was 1.9%.

As for `CC(C)Nc1nccc(N(C(=O)NCC2CCN(C(=O)OC(C)(C)C)CC2)c2ccc(F)cc2)n1`, the IC50 in data set [1] came out at 1160 nM.

In data set [1], `O=C(NCc1ccccc1Cl)N(c1ccc(F)cc1)c1ccnc(NC2CCOCC2)n1` had an IC50 of 16 nM.

For the compound `CC(C)Nc1nccc(N(C(=O)NCCN2CCN(C(=O)OC(C)(C)C)CC2)c2ccc(F)cc2)n1`, the IC50 in data set [1] is 277 nM.

In turn, `CNc1nccc(N(C(=O)NCc2ccccc2Cl)c2ccc(OC)cc2)n1` returned an inhibition at 10 µM in data set [7] of 3%.

`COc1ccc(N(C(=O)NCc2ccccc2Cl)c2ccnc(NC(C)C)n2)cc1`: the midpoint of inhibition in data set [1], the IC50, lay at 16 nM.

Compound `CCNC(=O)N(c1ccc(OC)cc1)c1ccnc(N[C@@H](C)C(C)(C)O)n1` gave an IC50 in data set [1] of 28 nM. The metabolised at 4 h in data set [2] came to 32%. This compound also yielded a solubility in data set [3] of 240 µg/mL (≈ 643 µM). The bioavailability in data set [8] was 15%. The same compound registered an Activity in data set [6] of 24%.

As for `O=C(NCc1ccccc1Cl)N(c1ccc(F)cc1)c1ccnc(Nc2c(F)cccc2F)n1`, at 10 µM the inhibition in data set [7] was 25%.

In data set [1], `CCNC(=O)N(c1ccc(OC)cc1)c1ccnc(N[C@@H](C)COC)n1` gave an IC50 of 819 nM.
